# Compound activity as filed in PubChem BioAssay.
# This is a sample that favours compounds with a hit; in the whole collection about 2.1% have one here.
# FN deposit inh: fibronectin deposition inhibition | AH1F fibroblasts, Alexa488-fibronectin deposition fluorescence, overnight | inhibition, % at 12.6 µM | 350,000 tested, 0.086% active;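 active = mean inhibition across replicates of 30% or more, regardless of how many single replicates reach that level; inconclusive = mean under 30% yet at least half of replicates reach 30%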
#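 Assay system: AH1F fibroblasts assembling fluorescent fibronectin matrix; Amount: 10000 AH1F cells per well; Buffer or medium: DMEM, 2% serum; Probe or stimulus: Alexa488-fibronectin, 24 nM final in well; Doses: single compound dose, delivered by pin transfer; Incubation: 1 h adhesion, overnight exposure; Measured by: fluorescence 485/525 nm; Read-out: fibronectin deposition inhibition.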
# Shn3 3UTR inh: Schnurri-3 reporter inhibition in Clone20 osteoblasts; Clone20 osteoblast Shn3 3'UTR firefly luciferase, 24 h; AID 588674; 360,000 tested, 0.52% active; inhibition, % at 12.5 µM;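 active = mean inhibition of at least 75% with every replicate also reaching 75%; inconclusive = mean inhibition at least 75% but some replicate below; inactive = mean inhibition below 75%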
# aSyn UTR inh: 5' untranslated region of α-synuclein, MLPCN primary screen | alpha-synuclein 5'UTR reporter, inhibitor activity | inhibition, % (tested at 7.5 µM) | 300,000 tested, 0.82% active | AID 1813; in the data active = inhibition above about 60%; inconclusive = no clear call, values can overlap the other calls;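 note: H4 neuroglioblastoma cells stably carrying SNCA 5'UTR luciferase fusion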
# EBV LMP1 NFkB: reduces LMP1-driven NF-kappaB luciferase signal; inhibition, % at 12.5 µM; AID 504558; LMP1-induced NF-kappaB luciferase reporter cells, luminescence; 350,000 tested, 0.69% active; in the data active = inhibition above about 41%; inconclusive = no clear call, values can overlap the other calls
# PAX8 reporter: inhibitors of PAX8 transcriptional activity in RMG-I cells. inhibition, % at 12.6 µM. AID 652154. 360,000 tested, 1.2% active. RMG-I TPO-luciferase reporter, SteadyGlo, 24 h;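 active = mean replicate inhibition at least 60% with every replicate also reaching 60%; inconclusive = only one of the two criteria is met; inactive = mean below 60% and not all replicates reaching 60%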;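 note: luciferase light reporting Pax8 driven TPO promoter activity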
# EWS-Fli block: blocks EWS/Fli oncoprotein-driven transcription; AID 651661; 350,000 tested, 0.67% active; A673 NR0B1-luciferase reporter, viability-normalised; inhibition, % at 12.6 µM;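 active = mean inhibition of at least 50% after viability correction, with every replicate also passing that limit; inconclusive = mean reaches 50% but only one of two replicates passes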;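 note: firefly luciferase signal divided by Alamar Blue viability fluorescence both relative to DMSO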
# Numbers stand for hits; n = inactive; u = inconclusive; x = not tested or not shown.
SMILES,FN deposit inh,Shn3 3UTR inh,aSyn UTR inh,EBV LMP1 NFkB,PAX8 reporter,EWS-Fli block
COc1ccccc1C(=O)Nc1ccc2c(c1)nc(CCNC(C)=O)n2C,n,n,n,n,x,x
Cc1ccc(C(=O)NCc2ccc3c(c2)OCO3)c(Cl)c1,n,n,x,n,n,n
CCCc1cn([C@H]2C[C@@H]3O[C@@H](CO)CC[C@@H]3O[C@@H]2CCc2ccc(-c3ccc(OC)cc3)cc2)nn1,x,x,x,x,n,n
CCC(=O)N[C@H]1CC[C@H](CC(=O)NCc2ccccc2OC)O[C@H]1CO,x,x,x,x,n,n
CCC(=O)Nc1sc2c(c1C(N)=O)CCN(C(C)=O)C2,n,n,n,n,n,n
COc1ccc(C(=O)N2CCN(c3cccc(Cl)c3)CC2)cc1,x,n,n,n,x,n
COc1ccc2cc(/C=N/NC(=O)c3ccc(CN(c4ccc(C)c(C)c4)S(C)(=O)=O)cc3)c(Cl)nc2c1,n,n,64.8,n,n,x
COc1ccc(OCc2cccc(C(=O)O)c2)cc1,x,94,128,86,x,x
N/C(=N\OC(=O)c1ccccc1Cl)c1ccccn1,x,n,84.4,65.2,x,54.3
O=C(COC(=O)c1c2c(nc3ccccc13)/C(=C\c1cccs1)CCC2)Nc1ccccc1,n,n,n,n,85.6,n
C=CCNC(=O)[C@H]1[C@@H]2C(=O)O[C@@H](c3ccccc3)[C@@H](c3ccccc3)N2[C@@H](c2ccccc2OCCO)[C@]12C(=O)Nc1ccc(C#CCC(C(=O)OC)C(=O)OC)cc12,x,x,x,x,x,54.0
Cc1noc(C)c1NC(=O)N(C)C[C@@H]1Oc2c(NS(C)(=O)=O)cccc2C(=O)N([C@H](C)CO)C[C@H]1C,x,x,x,x,x,n
N#CC(C#N)=C1C=CC=CN1/C(=C\c1ccccc1Cl)C(=O)c1ccccc1,n,86.6,x,n,n,x
C#CCOCCOCCOCCNc1nc(N2CCN(C(=O)CCCCCCCCCCNC(=O)[C@H](CCCCN)n3cc(C[C@@H](C)CC)nn3)CC2)nc(N2CCN(C(=O)CCCCCCCCCCNC(=O)[C@@H]([C@H](C)O)n3cc(C)nn3)CC2)n1,x,96,x,n,x,x
Cc1nn(Cc2noc(C(=O)NC3CCC(C)CC3)n2)c(C)c1Br (stereo unspecified),n,90,n,n,n,x
CCCC(C)NC(C)C(=O)NC1CCCC1 (stereo unspecified),x,n,n,66.4,x,x
CCCC(=O)NC(c1ccccc1Cl)c1ccc2cccnc2c1O (stereo unspecified),n,u,68,66,86,n
O=C(C[C@@H]1C[C@@H]2c3cc(NC(=O)NC4CCCC4)ccc3O[C@@H]2[C@@H](CO)O1)NCc1ccc(Oc2ccccc2)cc1,n,x,x,x,n,n
COc1ccc(-c2ccc(C3[C@H]4CNC[C@@H]3N4S(=O)(=O)c3ccc(OC)cc3)cc2)cc1 (stereo partly specified),n,x,x,x,n,n
CCCNC(=O)C[C@@H]1C[C@@H]2c3cc(NC(=O)c4cccnc4)ccc3O[C@@H]2[C@H](CO)O1,n,x,x,x,n,n
O=C1C=CCCN1C(=O)/C=C/c1ccccc1Cl,x,x,x,x,n,62.0
C=CCn1c(SCC(=O)c2[nH]c(C)c(C(=O)OC)c2C)nc2scc(-c3ccc(OC)c(OC)c3)c2c1=O,n,n,u,n,n,60
CN(Cc1cc(Cl)cc(Cl)c1)CC(C(=O)c1ccccc1)c1ccccc1 (stereo unspecified),n,n,x,n,79,n
COCCN(C(=O)COC(=O)/C=C/c1cccc(OC)c1)c1c(N)n(CC(C)C)c(=O)[nH]c1=O,n,n,x,n,67,n
C[C@@H]1CN([C@@H](C)CO)C(=O)c2cc(NC(=O)Cc3ccccc3)ccc2O[C@@H](C)CCCCO[C@H]1CN(C)Cc1ccc(C(=O)O)cc1,x,x,x,x,n,n
SMILES,FN deposit inh,Shn3 3UTR inh,aSyn UTR inh,EBV LMP1 NFkB,PAX8 reporter,EWS-Fli block
c1ccc(-c2nnc(NC3=NCCC3)o2)cc1,x,n,n,n,n,n
Cc1ccccc1-c1nnc(NC(=O)c2ccc(N3C(=O)CCC3=O)cc2)s1,n,n,n,n,n,n
CC(C)NCC(O)Cn1c2c(c3ccccc31)CCc1c-2cnn1-c1ccccc1 (stereo unspecified),x,n,108,n,x,x
O=C(COC(=O)CCc1c[nH]c2ccccc12)NCc1ccc(Cl)cc1,n,n,n,46,n,n
Cc1noc(C)c1NC(=O)N(C)C[C@H]1Oc2ccc(NC(=O)Cc3ccccc3)cc2CC(=O)N([C@@H](C)CO)C[C@@H]1C,n,x,x,x,n,n
O=C(OCC(F)(F)F)c1cccc(COc2ccc3ccccc3c2)c1,x,n,107,79,x,x
O=C1NNC(c2ccccc2)=N/C1=C\c1ccco1,n,x,n,n,n,n
CCOc1cc(C(=O)N/N=C/C(Br)=C/c2ccccc2)cc(OCC)c1OCC,x,n,104,n,x,x
C/C=C/c1ccc([C@H]2[C@H]3CN(Cc4ccc(C(=O)OC)cc4)CC(=O)N3[C@H]2CO)cc1,x,x,x,x,n,n
O=C(CC(C(=O)c1ccccc1)c1ccccc1)c1ccccc1 (stereo unspecified),n,n,x,n,x,n
NC(=O)[C@H]1[C@@H]2C(=O)O[C@@H](c3ccccc3)[C@@H](c3ccccc3)N2[C@@H](c2ccccc2OCCO)[C@]12C(=O)Nc1ccc(C#CC3(O)CCCCCC3)cc12,x,x,x,x,103.1,n
C[C@@H]1CCCCO[C@H](CN(C)Cc2ccc(Cl)c(Cl)c2)[C@@H](C)CN([C@@H](C)CO)C(=O)c2cc(NC(=O)Nc3ccc(C(F)(F)F)cc3)ccc2O1,x,x,x,x,95,n
COc1cc(C2Oc3ccccc3C=C2[N+](=O)[O-])cc(OC)c1OC (stereo unspecified),n,n,x,x,n,52
CCN(CC)c1ccc(NC(=O)CCCCC(=O)Nc2ccc(N(CC)CC)cc2)cc1,n,n,63,n,n,u
CCOc1ccc(OCc2cccc(C(=O)O)c2)cc1,x,89,84,83,x,88
COc1ccc(S(=O)(=O)N2CCCCN3[C@H](CO)[C@H](c4ccc(C5=CCCCC5)cc4)[C@H]3C2)cc1,x,x,x,x,64.6,n
CCc1ccc(/C=C2\SC(=S)N(CCCC(=O)Nc3ccc(C(=O)O)cc3)C2=O)cc1,n,n,109,n,n,n
Cc1cc(C)c2nc(C)cc(N/N=C/c3ccc(O)cc3)c2c1,n,n,112.1,n,94.1,67.0
COc1ccc(S(=O)(=O)NNC(=O)C2Cc3c(ccc4ccccc34)O2)cc1 (stereo unspecified),x,n,n,44.5,n,x
CCc1ccc(C(O)(CC(C)C)C(CN2CCOCC2)c2ccccc2)cc1 (stereo unspecified),n,n,u,n,n,n
